Reference: ChEMBL document CHEMBL4715721, “Synthesis and optimization of novel allylated mono-carbonyl analogs of curcumin (MACs) act as potent anti-inflammatory agents against LPS-induced acute lung injury (ALI) in rats” (Eur J Med Chem, 2016)

Key:
[1] = tested on: RAW264.7; experiment: Antiinflammatory activity in mouse RAW264.7 cells assessed as decrease in LPS-induced IL-6 secretion at 10 microM incubated for 30 mins followed by LPS stimulation and measured after 24 hrs by ELISA relative to control; format: functional; conditions: RAW264.7, 24.5 h, time 1470 min
Summary of the method: (§1)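 RAW264.7 cells in DMEM with 10% FBS at 37 °C, 5% CO₂; pretreated with 10 μM for 30 min, then LPS 0.5 μg/mL for 24 h. Medium TNF-α and IL-6 measured by ELISA and normalized to total protein of viable cells; percent inhibition, mean ± SD of three experiments.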

[2] = Cytotoxicity against human HL7702 cells assessed as cell survival rate at 10 uM incubated for 24 hrs by MTT assay; format: cell-based; conditions: HL7702 (L02) cells, read-out: Activity
Summary of the method: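 HL-7702 human normal hepatic cells exposed to 10 μM compound for 24 h; viability measured by MTT assay and given as survival rate, mean ± SD of three experiments.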

[3] = tested on: RAW264.7; experiment: (§2) Cytotoxicity against mouse RAW264.7 cells assessed as cell survival rate at 10 uM; format: cell-based; conditions: raw264.7, 10 µM
[4] = as §2; format: cell-based; conditions: RAW264.7 cells, read-out: Activity
[5] = tested on: RAW264.7; experiment: Antiinflammatory activity in mouse RAW264.7 cells assessed as decrease in LPS-induced TNF-alpha secretion at 10 microM incubated for 30 mins followed by LPS stimulation and measured after 24 hrs by ELISA relative to control; format: functional; conditions: RAW264.7, 24.5 h, time 1470 min; summary of the method: as §1
[6] = tested on: RAW264.7; experiment: Antiinflammatory activity in mouse RAW264.7 cells assessed as decrease in LPS-induced IL-6 secretion incubated for 30 mins followed by LPS stimulation and measured after 24 hrs by ELISA; format: functional, cell-based; conditions: dose 1-10 µM, time 1470.0 min
Summary of the method: (§3)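 RAW264.7 cells seeded at 4.0×10^5/plate overnight; pretreated at 1, 2.5, 5 or 10 μM for 30 min, then with or without LPS 0.5 μg/mL for 24 h. Medium IL-6 and TNF-α measured by ELISA and normalized to total protein; percent of LPS control, mean ± SEM of three independent experiments.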

[7] = tested on: RAW264.7; experiment: Antiinflammatory activity in mouse RAW264.7 cells assessed as decrease in LPS-induced TNF-alpha secretion incubated for 30 mins followed by LPS stimulation and measured after 24 hrs by ELISA; format: functional, cell-based; conditions: dose 1-10 µM, time 1470.0 min; summary of the method: as §3
[8] = Chemical stability of compound in PBS buffer containing 5% DMSO at pH 7.4 measured every 5 mins for 25 mins by UV-Vis absorption spectral analysis; format: physicochemical; conditions: pH 7.4, 25 min
Summary of the method: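 Compound diluted from 1 mM stock in phosphate buffer pH 7.4 containing 5% DMSO; UV-visible spectra recorded from 250 to 600 nm at 25 °C in a 1 cm quartz cuvette, every 5 min for 25 min.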

In the case of `C=CCc1cc(/C=C2\CN(C)C/C(=C\c3ccc(O)c(CC=C)c3)C2=O)ccc1O`, the inhibition at 10 µM [1] is reported as 57.1%, the viability at 24 h, 10 µM [2] is reported as 80.3% and the Activity [3] is reported as “Non-Toxic”.
With `C=CCc1cc(/C=C2\CN(S(=O)(=O)c3ccccc3)C/C(=C\c3ccc(O)c(CC=C)c3)C2=O)ccc1O` the inhibition at 10 µM [1] was 24.8%, the viability at 24 h, 10 µM [2] was 63.4% and the viability at 10 µM [4] was under 70%.
With `C=CCc1cc(/C=C2\CN(C(=O)c3c(Cl)cccc3Cl)C/C(=C\c3ccc(O)c(CC=C)c3)C2=O)ccc1O` the inhibition at 10 µM [1] was 79.6%, the viability at 24 h, 10 µM [2] was 79.6% and the Activity [3] was “Non-Toxic”.
For `C=CCc1cc(/C=C2\CNC/C(=C\c3ccc(O)c(CC=C)c3)C2=O)ccc1O`, the inhibition at 10 µM [1] was 44.4%, the viability at 24 h, 10 µM [2] was 77.9% and the Activity [3] was “Non-Toxic”.
In the case of `C=CCc1cc(/C=C2\CN(Cc3ccccc3)C/C(=C\c3ccc(O)c(CC=C)c3)C2=O)ccc1O`, the inhibition at 10 µM [1] is reported as 45.8%, the viability at 24 h, 10 µM [2] is reported as 62.1% and the viability at 10 µM [4] is reported as under 70%.
For `C=CCc1cc(/C=C2\CN(C(=O)c3ccc(C)cc3)C/C(=C\c3ccc(O)c(CC=C)c3)C2=O)ccc1O`, the inhibition at 10 µM [1] was 81.5%, the viability at 24 h, 10 µM [2] was 70.1% and the Activity [3] was “Non-Toxic”.
In the case of `C=CCc1cc(/C=C2\CN(C3CC3)C/C(=C\c3ccc(O)c(CC=C)c3)C2=O)ccc1O`, the inhibition at 10 µM [1] is reported as 77.5%, the inhibition at 10 µM [5] is reported as 39.5% and the viability at 24 h, 10 µM [2] is reported as 76.2%. For the same compound, the inhibition [6] was “Dose-dependent effect”, the inhibition [7] was “Dose-dependent effect” and the Stabilty [8] was “Stable”. The Activity [3] was “Non-Toxic”.
With `C=CCc1cc(/C=C2\CN(CC)C/C(=C\c3ccc(O)c(CC=C)c3)C2=O)ccc1O` the inhibition at 10 µM [1] was 67.6%, the viability at 24 h, 10 µM [2] was 79.6% and the Activity [3] was “Non-Toxic”.
For `C=CCc1cc(/C=C2\CN(C(=O)c3ccc(F)cc3)C/C(=C\c3ccc(O)c(CC=C)c3)C2=O)ccc1O`, the inhibition at 10 µM [1] was 86.8%, the viability at 24 h, 10 µM [2] was 78% and the Activity [3] was “Non-Toxic”.
